Bounds are passed on as bounds.

The species entered for test [1] is Bos taurus. Description: Tested in vitro at 30 uM for its ability to inhibit the human recombinant IL-1-beta-induced breakdown of bovine cartilage in a cartilage organ culture assay. The conditions noted are these: Cartilage tissue. Format: functional. In outline:
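Cartilage organ culture screen at a single 30 µM concentration. Bovine nasal septum explants in DMEM/5% FCS with rh IL-1β 500 ng/mL, 40 h, 37 °C, 95% air/5% CO2. Proteoglycan breakdown read as GAG release by dimethylmethylene blue; 35SO4 uptake over a further 2 h used for viability. Eight replicates; percent inhibition.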

The species entered for test [2] is Bos taurus. Description: In vitro inhibition of human recombinant IL-1-beta-induced breakdown of bovine cartilage in a cartilage organ culture assay. Format: functional. In outline:
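Bovine nasal septum cartilage discs (1 mm × 8 mm, cut in eighths) cultured in DMEM + 5% FCS with antibiotics, ± rh IL-1β 500 ng/mL ± drug (DMSO ≤1%) for 40 h at 37 °C. Released GAG measured by 1,9-dimethylmethylene blue against chondroitin sulfate standard, µg/mg wet weight. Eight replicates per group; dose response gives IC50 (µM).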

Test [3] has as its target Stromelysin-1 (Homo sapiens) (UniProt P08254). Description: Tested for inhibition of stromelysin using [3H]transferrin, following pre-incubation with prostromelysin for 0 hr prior to activation by plasmin. The conditions noted are these: concentration not given here.
Test [4] shares this target. Description: Tested for inhibition of stromelysin using [3H]transferrin, following pre-incubation with prostromelysin for 3 hr prior to activation by plasmin. As to conditions: concentration not given here.

Stromelysin-1 (Homo sapiens), sequence (P08254 whole entry, looked up): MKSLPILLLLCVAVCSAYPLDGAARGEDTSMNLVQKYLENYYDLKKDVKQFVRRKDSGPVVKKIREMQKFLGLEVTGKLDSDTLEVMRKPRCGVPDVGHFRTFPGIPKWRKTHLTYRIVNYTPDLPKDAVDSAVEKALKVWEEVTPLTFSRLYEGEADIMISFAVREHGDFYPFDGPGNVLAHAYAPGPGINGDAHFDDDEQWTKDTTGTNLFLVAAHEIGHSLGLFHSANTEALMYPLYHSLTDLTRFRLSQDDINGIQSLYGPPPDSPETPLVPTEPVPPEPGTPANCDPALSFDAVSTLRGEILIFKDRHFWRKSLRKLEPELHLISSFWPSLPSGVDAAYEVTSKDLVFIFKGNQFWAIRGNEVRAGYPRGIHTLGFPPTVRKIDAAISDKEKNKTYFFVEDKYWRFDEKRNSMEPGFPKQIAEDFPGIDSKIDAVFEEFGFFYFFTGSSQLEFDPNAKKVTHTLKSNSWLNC

A word on the inhibition: it is the relative decrease from the control value, in per cent. In the case of `COc1ccc(-n2sc3c(O)nc(O)nc3c2=O)cc1`, the inhibition in the test listed under Bos taurus [1] amounted to 49%.

For the compound `Nc1cccc(-n2sc3ncccc3c2=O)c1`, in the test filed under Bos taurus [1], the inhibition is 34%.

As to `CS(=O)(=O)Nc1ccc(-n2sc3ncccc3c2=O)cc1`, the inhibition in the test filed under Bos taurus [1] was determined as 28%.

For `O=c1c2cccnc2sn1-c1ccccn1`, in the test filed under Bos taurus [1], the inhibition was found to be 23%.

With `O=c1c2cccnc2sn1-c1cccc([N+](=O)[O-])c1`, in the test listed under Bos taurus [1], the inhibition is 37%.

In general, IC50 refers to the concentration that inhibits the measured activity by half. Take `COC(=O)c1cccc(OC)c1-n1sc2ncccc2c1=O`: in the test filed under Bos taurus [2], the half-maximal inhibitory concentration (IC50) came out at 8 µM.

Take `O=c1c2cccnc2sn1-c1ccccc1Cl`: the inhibition in the test listed under Bos taurus [1] came to 0%.

As to `CN(C)[C@@H]1C(O)=C(C(N)=O)C(=O)[C@@]2(O)C(O)=C3C(=O)c4c(O)cccc4[C@@](C)(O)[C@H]3C[C@@H]12` [TETRACYCLINE], the IC50 in the test listed under Bos taurus [2] was greater than 30 µM.

Take `COc1ccc(-n2sc3ncccc3c2=O)c(OC)c1`: the inhibition in test [3] is 45%; in test [4] it was 65%.

`COc1cc2c(=O)n(-c3ccccc3)sc2c(OC)n1`: the inhibition in the test listed under Bos taurus [1] is 39%.

On to `COc1ccc(-n2sc3c(OC)nccc3c2=O)cc1`, for which, in the test listed under Bos taurus [1], the inhibition amounted to 20%.

Turning to `COC(=O)c1cccc(-n2sc3ncccc3c2=O)c1`, the inhibition in the test listed under Bos taurus [1] was determined as 35%.

As to `COc1cccc(OC)c1-n1sc2ncccc2c1=O`, the inhibition in the test filed under Bos taurus [1] stood at 40%.

With `O=c1c2cccnc2sn1-c1ccc(Cl)cc1`, the IC50 in the test listed under Bos taurus [2] stood at 8.5 µM.

On to `COc1ccc(OC)c(-n2sc3ncccc3c2=O)c1`, for which the inhibition in test [3] worked out at 51%; in test [4], 68%.

Consider `O=c1c2ccnc(Cl)c2sn1-c1ccccc1`, for which the inhibition in the test filed under Bos taurus [1] was found to be 38%.

As for `COc1nc(OC)c2sn(-c3ccc(C(F)(F)F)cc3)c(=O)c2n1`, the inhibition in the test listed under Bos taurus [1] amounted to 39%.

For `COC(=O)c1ccccc1-n1sc2ncccc2c1=O`, the IC50 in the test listed under Bos taurus [2] was 25 µM.

`O=C1CCN(c2ccccc2)N1` [PHENIDONE]: the IC50 in the test filed under Bos taurus [2] is greater than 30 µM.

On to `N#Cc1ccc(-n2sc3ncccc3c2=O)cc1`, for which the inhibition in the test listed under Bos taurus [1] was determined as 40%.

Turning to `COc1ccc2c(c1)c(CC(=O)O)c(C)n2C(=O)c1ccc(Cl)cc1` [INDOMETHACIN], the IC50 in the test filed under Bos taurus [2] was greater than 30 µM.

Take `O=c1c2cccnc2sn1-c1ccc(C(F)(F)F)cc1`: the inhibition in the test listed under Bos taurus [1] stood at 17%.

For the compound `COc1ccc2cc([C@H](C)C(=O)O)ccc2c1` [NAPROXEN], the IC50 in the test listed under Bos taurus [2] was greater than 30 µM.

`O=c1c2cccnc2sn1-c1ccc(F)cc1`: in the test listed under Bos taurus [2], the half-maximal inhibitory concentration (IC50) was determined as 12 µM.

Take `COc1ccc(-n2sc3c(OC)nc(OC)nc3c2=O)cc1`: the inhibition in the test listed under Bos taurus [1] is 50%.

Turning to `COc1nc(OC)c2sn(-c3ccccc3)c(=O)c2n1`, the inhibition in the test listed under Bos taurus [1] is 40%.

The values above are taken from ChEMBL document CHEMBL1127463, “Heteroaryl-fused 2-phenylisothiazolone inhibitors of cartilage breakdown” (J Med Chem, 1994).
